The record followed here is ChEMBL document CHEMBL1122242, “Phenylenebis(oxy)bis[2,2-dimethylpentanoic acid]s: agents that elevate high-density lipoproteins” (1983).

Type in all cases: functional
Assay [1] deals with Rattus norvegicus. As to the kind of experiment: Hypolipidemic effects (low-density lipoprotein (LDL) cholesterol) in male rats; Compound was screening orally at 50 mg/Kg. A digest of the protocol: (§1)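 Male rats, 10 per group, fed 7 days on chow with 10% fat (5.5% added peanut oil), 1.5% cholesterol and 0.1% cholic acid. Oral gavage on days 4-7 in 4% acacia, usually 50 mg/kg daily. Fasted overnight, killed day 8, atrial blood into EDTA. Plasma cholesterol, TG and HDL cholesterol (after MnCl2/heparin precipitation) by Autoanalyzer. % change vs controls, Student's t test.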

Assay [2] is filed under the species Rattus norvegicus. The assay can be described thus: Hypolipidemic effects(liver weight) in male rats. A digest of the protocol: as §1
For assay [3], the species on record is Rattus norvegicus. As to the kind of experiment: Hypolipidemic effects(plasma TG) in male rats. A digest of the protocol: as §1
For assay [4], the species on record is Rattus norvegicus. As to the kind of experiment: Hypolipidemic effects(plasma cholesterol) in male rats. A digest of the protocol:
as §1

The test system of assay [5] is Rattus norvegicus. As to the kind of experiment: Hypolipidemic effects (high-density lipoprotein (HDL) cholesterol) in male rats;Compound was screening orally at 50 mg/Kg. A digest of the protocol:
as §1

In assay [6] the test system is Rattus norvegicus. As to the kind of experiment: Hypolipidemic effects (low-density lipoprotein (LDL) cholesterol) in male rats;Compound was screening orally at 50 mg/Kg. A digest of the protocol:
as §1

In assay [7] the test system is Rattus norvegicus. As to the kind of experiment: Hypolipidemic effects (high-density lipoprotein (HDL) cholesterol) in male rats; Compound was screening orally at 50 mg/Kg. The method in brief: as §1

`CCCC(=O)c1cc(OCCCC(C)(C)C(=O)OC)ccc1OCCCC(C)(C)C(=O)OC`: the Change is -52% in the assay on Rattus norvegicus [1]; 34% in the assay listed under Rattus norvegicus [2]; 0% in the assay filed under Rattus norvegicus [3]; 39% in the assay listed under Rattus norvegicus [4]; 1100% in the assay on Rattus norvegicus [5].
For `O=C(O)C1(CCCCOc2ccc(OCCCCC3(C(=O)O)CCC3)cc2)CCC1`, the Change in the assay filed under Rattus norvegicus [2] is 0%; in the assay with Rattus norvegicus [6], -32%; in the assay listed under Rattus norvegicus [3] it was 0%; in the assay filed under Rattus norvegicus [4], -23%; in the assay with Rattus norvegicus [5] it was 55%.
Take `CC(C)(CCCCCOc1cccc(OCCCCCC(C)(C)C(=O)O)c1)C(=O)O`: the Change with Rattus norvegicus [1] is -27%; in the assay filed under Rattus norvegicus [2] it was 0%; in the assay filed under Rattus norvegicus [3], 0%; in the assay listed under Rattus norvegicus [4] it was -22%; in the assay with Rattus norvegicus [5] it was 48%.
Take `COC(=O)C(C)(C)CCCOc1ccc(C=N/N=C(/N)S)c(OCCCC(C)(C)C(=O)OC)c1`: the Change in the assay listed under Rattus norvegicus [2] was 38%; with Rattus norvegicus [6], -83%; in the assay filed under Rattus norvegicus [3], -50%; in the assay filed under Rattus norvegicus [4], -60%; in the assay with Rattus norvegicus [7], 280%.
On the same counts, the results for `COC(=O)C(C)(C)CCCSc1ccc(Oc2ccc(SCCCC(C)(C)C(=O)OC)cc2)cc1` are 4%, -31%, 0%, -29% and 0%.
`CC(C)(CCCOc1ccc(OCCCC(C)(C)C(=O)O)c(CO)c1)C(=O)O`: the Change in the assay listed under Rattus norvegicus [2] came out at 9%; in the assay with Rattus norvegicus [6], 0%; in the assay filed under Rattus norvegicus [3], 18%; in the assay filed under Rattus norvegicus [4], 40%; with Rattus norvegicus [7], 319%.
Consider `CC(C)(CCOc1cccc(OCCC(C)(C)C(=O)O)c1)C(=O)O`, for which the Change in the assay with Rattus norvegicus [1] was -46%; in the assay filed under Rattus norvegicus [2], 17%; in the assay filed under Rattus norvegicus [3], 240%; in the assay filed under Rattus norvegicus [4], -28%; with Rattus norvegicus [5], 383%.
Turning to `CC(C)(CCOc1ccc(Sc2ccc(OCCC(C)(C)C(=O)O)cc2)cc1)C(=O)O`, the Change in the assay listed under Rattus norvegicus [2] is listed as 0%; in the assay listed under Rattus norvegicus [3] it was -32%; in the assay listed under Rattus norvegicus [4], -25%; in the assay with Rattus norvegicus [5] it was 46%.
With `CC(C)(CCCOc1ccc(OCCCC(C)(C)C(=O)O)cc1)C(=O)O`, the Change is -27% in the assay with Rattus norvegicus [1]; 0% in the assay listed under Rattus norvegicus [3]; -45% in the assay listed under Rattus norvegicus [4]; 44% with Rattus norvegicus [7]; 791% with Rattus norvegicus [5].
For `CCCC(O)c1cc(OCCCC(C)(C)C(=O)O)ccc1OCCCC(C)(C)C(=O)O` (stereo not given), the Change in the assay listed under Rattus norvegicus [2] is 37%; in the assay on Rattus norvegicus [6], -45%; in the assay listed under Rattus norvegicus [3], 0%; in the assay filed under Rattus norvegicus [4] it was 61%; in the assay with Rattus norvegicus [7] it was 1292%.
As to `CC(C)(CCOc1ccc(OCCC(C)(C)C(=O)O)c(Cl)c1)C(=O)O`, the Change is listed as 13% in the assay filed under Rattus norvegicus [2], -32% in the assay filed under Rattus norvegicus [3], -62% in the assay listed under Rattus norvegicus [4] and 348% in the assay on Rattus norvegicus [5].
In the case of `CC(C)(CCCOc1cc(Cl)c(OCCCC(C)(C)C(=O)O)cc1Cl)C(=O)O`, the Change is given as 41% in the assay listed under Rattus norvegicus [2], 35% in the assay listed under Rattus norvegicus [3], -55% in the assay filed under Rattus norvegicus [4] and 384% in the assay with Rattus norvegicus [5].
Regarding `COC(=O)C(C)(C)CCCOc1ccc(OCCCC(C)(C)C(=O)OC)c(/C=N/NC(N)=O)c1`, the Change with Rattus norvegicus [1] was -33%; in the assay filed under Rattus norvegicus [2], 4%; in the assay listed under Rattus norvegicus [3], 0%; in the assay listed under Rattus norvegicus [4] it was -28%; in the assay on Rattus norvegicus [5], 0%.
For `COC(=O)C(C)(C)CCCOc1ccc(OCCCC(C)(C)C(=O)OC)c(F)c1`, the Change in the assay filed under Rattus norvegicus [2] is 41%; in the assay on Rattus norvegicus [6], -65%; in the assay listed under Rattus norvegicus [3], 0%; in the assay filed under Rattus norvegicus [4], -30%; in the assay on Rattus norvegicus [5], 347%.
`COC(=O)C(C)(C)CCCOc1ccc(OCCCC(C)(C)C(=O)OC)c(OC)c1`: the Change was -31% with Rattus norvegicus [1]; 30% in the assay filed under Rattus norvegicus [2]; 0% in the assay listed under Rattus norvegicus [3]; -26% in the assay listed under Rattus norvegicus [4]; 566% in the assay with Rattus norvegicus [5].
Turning to `CC(C)(Oc1cccc(OC(C)(C)C(=O)O)c1)C(=O)O`, the Change in the assay filed under Rattus norvegicus [2], in the assay with Rattus norvegicus [6], in the assay listed under Rattus norvegicus [3], in the assay filed under Rattus norvegicus [4] and in the assay on Rattus norvegicus [7] was 0% each time.
On to `COC(=O)C(C)(C)CCCOc1ccc(OCCCC(C)(C)C(=O)OC)c(C(=O)c2ccccc2)c1`, for which the Change was 11% in the assay listed under Rattus norvegicus [2]; -42% in the assay with Rattus norvegicus [6]; 43% in the assay listed under Rattus norvegicus [3]; 0% in the assay listed under Rattus norvegicus [4]; 421% with Rattus norvegicus [5].
Consider `COC(=O)C(C)(C)CCCOc1cccc(OCCCC(C)(C)C(=O)OC)c1N`, for which the Change is recorded as 8% in the assay listed under Rattus norvegicus [2]; -42% in the assay with Rattus norvegicus [6]; -41% in the assay filed under Rattus norvegicus [3]; -37% in the assay listed under Rattus norvegicus [4]; 46% in the assay on Rattus norvegicus [7].
On to `CCC(=O)c1cc(OCCCC(C)(C)C(=O)OC)ccc1OCCCC(C)(C)C(=O)OC`, for which the Change with Rattus norvegicus [1] is -57%; in the assay filed under Rattus norvegicus [2], 40%; in the assay filed under Rattus norvegicus [3] it was 0%; in the assay listed under Rattus norvegicus [4] it was 0%; in the assay on Rattus norvegicus [5] it was 723%.
As to `CC(C)(CCCCOc1cccc(OCCCCC(C)(C)C(=O)O)c1)C(=O)O`, the Change is recorded as -52% with Rattus norvegicus [1]; 18% in the assay listed under Rattus norvegicus [2]; 41% in the assay listed under Rattus norvegicus [3]; -37% in the assay listed under Rattus norvegicus [4]; 317% in the assay on Rattus norvegicus [5].
Turning to `CC(C)(CCCOc1ccc(OCCCC(C)(C)C(=O)O)c(-c2ccc(Cl)cc2)c1)C(=O)O`, the Change is given as 17% in the assay listed under Rattus norvegicus [2]; -78% in the assay on Rattus norvegicus [6]; -29% in the assay filed under Rattus norvegicus [3]; -47% in the assay filed under Rattus norvegicus [4]; 224% with Rattus norvegicus [7].
Take `COC(=O)C(C)(C)CCCOc1ccc(-c2ccccc2)c(OCCCC(C)(C)C(=O)OC)c1`: the Change with Rattus norvegicus [1] was -25%; in the assay filed under Rattus norvegicus [2], 6%; in the assay listed under Rattus norvegicus [3], 0%; in the assay listed under Rattus norvegicus [4], 0%; in the assay on Rattus norvegicus [5], 40%.
Consider `CC(O)c1cc(OCCCC(C)(C)C(=O)O)ccc1OCCCC(C)(C)C(=O)O` (stereo not given), for which the Change is 12% in the assay listed under Rattus norvegicus [2]; -70% in the assay on Rattus norvegicus [6]; 0% in the assay listed under Rattus norvegicus [3]; -27% in the assay listed under Rattus norvegicus [4]; 525% in the assay on Rattus norvegicus [7].
Regarding `CC(C)(CCOc1ccc(OCCC(C)(C)C(=O)O)cc1)C(=O)O`, the Change is given as 40% in the assay listed under Rattus norvegicus [2], 0% in the assay filed under Rattus norvegicus [3], -33% in the assay filed under Rattus norvegicus [4] and 370% in the assay on Rattus norvegicus [5].
Regarding `COC(=O)C(C)(C)CCCOc1cccc(OCCCC(C)(C)C(=O)OC)c1C(C)=O`, the Change was 0% in the assay listed under Rattus norvegicus [2]; -40% with Rattus norvegicus [6]; 0% in the assay listed under Rattus norvegicus [3]; -38% in the assay listed under Rattus norvegicus [4]; 0% in the assay with Rattus norvegicus [7].
Turning to `COC(=O)C(C)(C)CCCOc1ccc(OCCCC(C)(C)C(=O)OC)c(Br)c1`, the Change in the assay filed under Rattus norvegicus [2] was 30%; in the assay filed under Rattus norvegicus [3], -39%; in the assay listed under Rattus norvegicus [4], -45%; in the assay with Rattus norvegicus [5] it was 728%.
In the case of `CC(C)(CO)CCCCOc1ccc(OCCCCC(C)(C)CO)cc1`, the Change is on record as 30% in the assay listed under Rattus norvegicus [2]; -54% in the assay on Rattus norvegicus [6]; 0% in the assay filed under Rattus norvegicus [3]; 0% in the assay filed under Rattus norvegicus [4]; 907% in the assay on Rattus norvegicus [7].
`CC(C)(CCCOc1ccc(OCCCC(C)(C)C(=O)O)c(C(=O)O)c1)C(=O)O`: the Change in the assay with Rattus norvegicus [1] was -17%; in the assay listed under Rattus norvegicus [2] it was 0%; in the assay filed under Rattus norvegicus [3], 0%; in the assay listed under Rattus norvegicus [4] it was 0%; in the assay on Rattus norvegicus [5] it was 0%.
As to `CC(C)(CCCOc1ccc(C(=O)c2ccccc2)c(OCCCC(C)(C)C(=O)O)c1)C(=O)O`, the Change in the assay listed under Rattus norvegicus [2] was 11%; in the assay with Rattus norvegicus [6], -10%; in the assay filed under Rattus norvegicus [3], 57%; in the assay filed under Rattus norvegicus [4] it was 0%; with Rattus norvegicus [7], 169%.
Take `Cc1ccc(-c2cc(OCCCC(C)(C)C(=O)O)ccc2OCCCC(C)(C)C(=O)O)cc1`: the Change in the assay filed under Rattus norvegicus [2] is given as 0%; in the assay with Rattus norvegicus [6], -42%; in the assay filed under Rattus norvegicus [3], -27%; in the assay listed under Rattus norvegicus [4], -32%; in the assay with Rattus norvegicus [7], 66%.
